# CSC inhib – cancer stem cell inhibition; cancer stem cell-like cells viability, luminescence; inhibition, % at 7.5 µM; actives 1.1% (n = 300,000); in the data active = inhibition above about 75%; inconclusive = no clear call, values can overlap the other calls; tested in HMLE shEcad cells
# Beta cell apopt – blocks beta cell apoptosis | INS-1E cytokine-induced death, ATP luminescence, 48 h; percent of positive-control rescue, neutral wells zero | protection from apoptosis, % (concentration not given with the values) | actives 0.8% (n = 300,000) | AID 435005;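 active = Every replicate reaches about 75%, or at least half do and their mean reaches it too, limit read from the data; inconclusive = At least half of replicates reach the limit but their mean does not; inactive = Under half of replicates reach the limit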;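 note: 0% = cytokine-treated negative control wells and 100% = positive control rescue; higher means more ATP so stronger rescue from cytokine killing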
# T cruzi repl – blocks replication of Trypanosoma cruzi. AID 1885. T. cruzi beta-gal in NIH3T3, luminescence, 90 h. inhibition, % (no concentration beside the values). actives 1.4% (n = 300,000);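 active = mean inhibition across valid replicates above about 55%, limit read from the data; inconclusive = mean below that limit but half or more replicates reach it; inactive = mean below it, under half of replicates reach it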;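 note: signal also drops with host cell toxicity which is not excluded here; 0% = plate median of DMSO wells and 100% = zero luminescence signal; higher percent means less beta-gal luminescence so fewer parasites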
#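 Material: NIH/3T3 host cells with β-galactosidase reporter T. cruzi; Input: 5,000 host fibroblasts per well; Medium: DMEM, 2% fetal bovine serum; Compound: 50 nL DMSO compound solution per well; Schedule: 3 h host attachment, then at least 90 h co-culture; Detection: luminescent β-galactosidase signal after 60 min lysis.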
# Mdm2-MdmX inh – human Mdm2/MdmX binding inhibition | SaOS-2 split-luciferase Mdm2/MdmX complementation, luminescence | O15151+Q00987 | AID 485346 | inhibition, % at 8 µM | actives 3% (n = 330,000);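 active = inhibition of at least 50% at 8 µM in the primary screen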
# Target sequence (O15151 whole entry, looked up): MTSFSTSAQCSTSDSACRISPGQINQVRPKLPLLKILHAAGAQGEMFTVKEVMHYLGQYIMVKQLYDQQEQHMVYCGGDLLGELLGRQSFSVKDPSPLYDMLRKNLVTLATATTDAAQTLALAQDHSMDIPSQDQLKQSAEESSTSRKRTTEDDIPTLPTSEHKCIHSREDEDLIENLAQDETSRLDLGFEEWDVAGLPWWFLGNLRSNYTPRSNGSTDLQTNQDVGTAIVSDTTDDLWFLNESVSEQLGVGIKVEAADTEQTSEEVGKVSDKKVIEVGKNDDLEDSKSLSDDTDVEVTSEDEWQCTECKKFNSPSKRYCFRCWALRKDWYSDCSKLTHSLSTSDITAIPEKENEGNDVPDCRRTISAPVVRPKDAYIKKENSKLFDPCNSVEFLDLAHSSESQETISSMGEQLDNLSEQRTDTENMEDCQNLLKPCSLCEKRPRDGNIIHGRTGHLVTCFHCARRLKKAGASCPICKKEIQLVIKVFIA
# Target sequence (Q00987 whole entry, looked up): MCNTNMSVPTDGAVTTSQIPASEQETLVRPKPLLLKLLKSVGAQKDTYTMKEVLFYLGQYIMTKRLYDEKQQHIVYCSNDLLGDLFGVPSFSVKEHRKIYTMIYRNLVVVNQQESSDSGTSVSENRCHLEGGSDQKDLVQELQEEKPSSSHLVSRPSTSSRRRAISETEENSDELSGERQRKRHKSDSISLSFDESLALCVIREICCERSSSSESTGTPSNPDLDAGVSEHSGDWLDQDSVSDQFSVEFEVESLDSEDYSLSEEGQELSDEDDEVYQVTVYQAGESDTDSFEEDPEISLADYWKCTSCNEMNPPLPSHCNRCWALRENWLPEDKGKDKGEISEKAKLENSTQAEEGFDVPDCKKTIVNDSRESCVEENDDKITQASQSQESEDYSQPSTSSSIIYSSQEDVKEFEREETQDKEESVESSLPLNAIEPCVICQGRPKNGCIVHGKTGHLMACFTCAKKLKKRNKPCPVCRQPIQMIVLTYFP
# CHOP UPR activ – apoptotic UPR (CHOP) activation. activation, % at 10 µM. AID 449763. CHO-CHOP luciferase reporter, luminescence; percent of tunicamycin response over DMSO baseline. actives 0.34% (n = 330,000);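 active = at 10 µM dose, activation of 40% or more, normalized to positive control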;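 note: 100% = tunicamycin at 10 µg/mL and 0% = DMSO alone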
#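 System: CHO CHOP reporter cells. Amount: 500 cells per well. Buffer or medium: F12 medium, 10% FBS. Compound dosing: one dose, 10 µM in 0.5% DMSO. Incubation: 6 h compound exposure at 37 °C after overnight seeding. Technique: Steady-Glo luciferase luminescence. Benchmarks: tunicamycin and DMSO controls.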
# XBP1 UPR activ – activators of adaptive arm of unfolded protein response (XBP1); actives 0.33% (n = 330,000); AID 463104; CHO-XBP1 luciferase reporter, IRE1-XBP1 UPR activation, luminescence; percent of tunicamycin response, DMSO as zero; activation, % at 20 µM;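 active = versus positive control, 20 µM dose yields 30% or more activation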;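 note: 100% = tunicamycin at 10 µg/mL and 0% = DMSO only wells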
#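 Material: CHO cell line with stable XBP1 luciferase reporter; schedule: 16-18 h cell attachment at 37 °C, then 6 h compound exposure; signal: glow luminescence from Steady-Glo reagent; medium: serum-containing F12 medium, 10% FBS; benchmarks: tunicamycin 10 µg/mL and vehicle-only wells; read-out: percent activation relative to tunicamycin reference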
# Mdm2-MdmX conf – confirmation of human Mdm2/MdmX interaction inhibitors. shares compounds with Mdm2-MdmX inh. Mdm2-MdmX binding, luminescent assay. inhibition, % at 8 µM. actives 55% (n = 10,000). AID 489028; in the data active = inhibition above about 40%
# FLuc counter – counter-screen for Mdm2/MdmX inhibitors: full-length luciferase; shares compounds with Mdm2-MdmX inh; inhibition, % at 8 µM; actives 77% (n = 6,200); SaOS-2 full-length luciferase counterscreen, luminescence;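 active = mean inhibition at 8 µM reaching about 37%, which flags the compound as non-specific, limit read from the data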;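 note: p53-null SaOS-2 cells with luciferase driven by a doxycycline-inducible promoter; compound on cells about two nights before reading with doxycycline added after day one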
# Starred values were filed as active, the others as inactive; ? = inconclusive; . = no result given. Most compounds without a hit are left out; they make up all but 5% or so of the library.
SMILES,CSC inhib,Beta cell apopt,T cruzi repl,Mdm2-MdmX inh,CHOP UPR activ,XBP1 UPR activ,Mdm2-MdmX conf,others
COc1ccc(NC(=O)c2cc(C)nc3ccccc23)cc1S(=O)(=O)N1CCOCC1,-6,1,.,4,0,-5,.,
Cc1cccc(NC(=S)N/N=C/c2ccc([N+](=O)[O-])s2)c1,125*,103*,52,67*,18,8,18,
COCCOC(=O)c1[nH]c2c(c1C)C(=O)CC(c1ccco1)C2 (stereo not drawn),54,18,-39,34,0,6,.,
Cc1n[nH]c(=S)n1/N=C/c1ccc(OCc2ccc(Cl)cc2Cl)cc1,14,19,-2,-72,5,2,.,
COc1ccc(C(=O)Oc2c(CN3CCOCC3)cc(Cl)c3cccnc23)cc1OC,1,7,-5,60*,0,2,37,
COc1cc(C#Cc2c(-c3cncn3C)n(C)c3ccc(-c4ccc(CN5CCOCC5)cc4)cc23)cc(OC)c1,.,27,.,70*,9,0,-7,
Cc1ccc(N/C=C(\[N+](=O)[O-])S(=O)(=O)c2ccccc2)cc1,-4,-5,?,-3,9,1,.,
C=CCNC(=O)/C(=C/c1cccc([N+](=O)[O-])c1)NC(=O)c1ccccc1,8,2,-3,0,-2,0,.,
C/C(=N\NC(=O)c1ccc(CN2CCc3ccccc3C2)cc1)c1ccccc1O,-4,29,64*,55*,0,-3,65*,FLuc counter=85*
CCN(CC)c1ccc(/C=N/NC(=S)NCc2ccccc2)c(O)c1,46,83*,48,60*,-1,-2,44*,FLuc counter=44*
NS(=O)(=O)c1cccc(NC(=O)c2ccccc2NS(=O)(=O)c2ccc(F)cc2)c1,6,-1,-7,6,-1,-2,.,
COc1ccc(CCNCC(O)COc2ccc(Cl)cc2)cc1OC (stereo not drawn),-4,-13,48,29,2,-3,.,
Cc1ccc(S(=O)(=O)N2CCOC23CCN(C(=O)c2ccccc2Br)CC3)cc1,-3,-8,11,10,1,-4,.,
COc1cccc(CC2(CO)CCN(CC3=CC[C@H]4C[C@@H]3C4(C)C)CC2)c1,17,6,.,36,0,-4,.,
CCOC(=O)C(=O)Nc1ccc(S(=O)(=O)Nc2nccs2)cc1,-2,.,-20,11,3,-1,.,
Cc1cccc(C)c1NC(=O)CN1CCN(CCCC(c2ccc(F)cc2)c2ccc(F)cc2)CC1,.,.,.,60*,8,1,44*,FLuc counter=74*
COc1cc2c(=O)n(Cc3ccco3)c(=O)n(CC(=O)c3cccc(Br)c3)c2cc1OC,-4,19,18,50*,-9,4,25,
CCCCN(C)CCNC(=S)Nc1ccc2nc(N3CCN(CC)CC3)cc(C)c2c1,32,0,?,74*,2,0,36,FLuc counter=51*
C=CCOc1c(Cl)cc(CNc2ccc(N(C)C)cc2)cc1OC,53,26,34,60*,2,-1,54*,FLuc counter=75*
NC1(C#Cc2ccc3c(=O)c4ccccc4sc3c2)CCCCC1,27,4,.,33,1,-4,.,
Cc1cccc(C)c1NC(=O)CN1C(=O)S/C(=C\c2cccn2-c2cccc(C(=O)O)c2)C1=O,2,-2,-1,18,2,-4,.,
CCC(C)[C@H](NC(=O)[C@@H]1CSC2c3ccccc3C(=O)N21)C(=O)NCc1ccco1 (stereo partly drawn),-8,-6,1,18,0,1,.,
Cc1oc2c(c1C(=O)O)C(=O)c1ccccc1C2=O,2,-12,3,24,3,2,.,
C=CCn1c(N(C)C)nc2c1c(=O)[nH]c(=O)n2C,-6,-2,-7,-26,0,-4,.,
O=C(NCCO)C(=O)Nc1cc2c3c(c1)CC(=O)N3CCC2,10,-1,-22,-52,0,-3,.,
SMILES,CSC inhib,Beta cell apopt,T cruzi repl,Mdm2-MdmX inh,CHOP UPR activ,XBP1 UPR activ,Mdm2-MdmX conf,others
N#C/C(=C\c1cn(CCOc2ccccc2F)c2ccccc12)C(=O)NCc1cccs1,12,-1,0,54*,0,7,21,
S=C1NCN(C2CCCCC2)CN1CCc1ccccc1,-6,3,.,5,1,2,.,
Cc1ccc(S(=O)(=O)Nc2cccc(-c3ccc4nncn4n3)c2)cc1,3,12,15,63*,1,8,78*,FLuc counter=66*
CN(C)CCNC(=O)C1CCN(S(=O)(=O)c2ccc3ccccc3c2)CC1,62,4,9,-1,0,-6,.,
O=c1c(Cl)c(Cl)cnn1Cc1ccc(F)cc1,-23,112*,-18,93*,9,-1,35,
C[C@@H](C(=O)Nc1ccc2c(c1)OCCO2)n1c(=O)[nH]c2ccccc2c1=O,16,.,-6,62*,-6,-9,81*,FLuc counter=76*
O=C(c1ccc(S(=O)(=O)N2CCCCC2)cc1)N1CCN(c2ccccc2)CC1,-14,3,12,-14,5,0,.,
NC1=NC[C@@H](Cc2ccc(O)cc2)N1CCc1cc(C(F)(F)F)cc(C(F)(F)F)c1,10,-6,-6,14,0,1,.,
COc1ccc(Cn2c(=O)[nH]c3cc(C(=O)NCc4ccc5c(c4)OCO5)ccc3c2=O)cc1,0,5,14,65*,1,20,29,
O=C(NCc1cccnc1)C(=O)NCC1OCCN1S(=O)(=O)c1ccc(F)cc1 (stereo not drawn),20,3,-10,15,1,-2,.,
Cc1ccc(NC(=S)NC2CCCCC2)cc1S(=O)(=O)N(C)C,6,1,-9,-29,2,3,.,
COc1cccc(Sc2ccccc2/C=N/NC(N)=O)c1,49,7,-47,53*,0,-1,67*,FLuc counter=58*
O=C1[C@@H](Oc2ccccc2)[C@@H](c2ccncc2)N1c1ccccc1,.,.,.,53*,1,-1,48*,FLuc counter=48*
COc1ccc(OCC(=O)NNC(=O)c2ccccn2)cc1,9,-1,-10,28,0,2,.,
Cc1cc(C)c2nc(N(CCCN(C)C)C(=O)c3ccc4c(c3)OCCO4)sc2c1,-12,.,57*,66*,2,6,53*,FLuc counter=76*

# Screening results deposited in PubChem by several laboratories.
